Source: ChEMBL document CHEMBL1141302, “Anti-Helicobacter pylori and thrombin inhibitory components from Chinese dragon's blood, Dracaena cochinchinensis” (J Nat Prod, 2007)
Converted amounts (≈) assume the structure as drawn.

Columns and labels:
Prothrombin = Prothrombin (Homo sapiens, UniProt P00734); assay: Inhibition of human thrombin
Helicobacter pylori = assay: Antibacterial activity against Helicobacter pylori ATCC 43504 by agar dilution method; assay type: functional
In short: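 Mueller-Hinton agar plates with 7% lysed sheep blood and 2-fold serial dilutions of compound; spots of 5 µL bacterial suspension (10^7 cfu/mL) by multipoint inoculator; 37°C for 3 days, microaerobic (5% O2, 10% CO2, 85% N2, 98% humidity). MIC read as lowest inhibitory concentration; drug-free and DMSO-dilution plates as negative controls.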

Dipeptidyl peptidase 4 = Dipeptidyl peptidase 4 (Homo sapiens, UniProt P27487); assay: Inhibition of human recombinant DPP4
Chain of Dipeptidyl peptidase 4 (P27487 whole entry): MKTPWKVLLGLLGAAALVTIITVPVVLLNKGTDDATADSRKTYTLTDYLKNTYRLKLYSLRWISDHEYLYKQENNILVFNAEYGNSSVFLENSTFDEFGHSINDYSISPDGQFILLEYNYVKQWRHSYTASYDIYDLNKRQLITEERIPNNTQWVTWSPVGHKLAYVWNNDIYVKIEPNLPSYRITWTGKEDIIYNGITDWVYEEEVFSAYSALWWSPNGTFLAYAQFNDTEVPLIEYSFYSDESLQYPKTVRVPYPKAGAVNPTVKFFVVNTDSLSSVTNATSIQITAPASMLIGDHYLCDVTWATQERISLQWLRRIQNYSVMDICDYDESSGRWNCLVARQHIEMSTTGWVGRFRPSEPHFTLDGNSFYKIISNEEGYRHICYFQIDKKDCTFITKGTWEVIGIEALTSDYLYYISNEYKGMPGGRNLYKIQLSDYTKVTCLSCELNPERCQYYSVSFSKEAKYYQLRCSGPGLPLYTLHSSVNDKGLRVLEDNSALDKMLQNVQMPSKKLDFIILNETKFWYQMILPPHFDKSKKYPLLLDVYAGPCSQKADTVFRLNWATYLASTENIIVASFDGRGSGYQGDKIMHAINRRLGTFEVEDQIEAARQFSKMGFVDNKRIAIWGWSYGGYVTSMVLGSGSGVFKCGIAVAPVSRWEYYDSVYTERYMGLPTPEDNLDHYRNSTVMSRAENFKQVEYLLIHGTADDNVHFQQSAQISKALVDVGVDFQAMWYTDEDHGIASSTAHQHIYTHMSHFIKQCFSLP
In short: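 Recombinant human DPP-IV, expressed and purified in-house, at 0.01 nM in 100 mM Hepes pH 7.5 with 10 µM Ala-Pro-AMC substrate and 2% DMSO.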

Q: For `COc1cc(O)c(C(CCc2ccc(O)cc2OC)c2ccc(O)cc2)cc1CCC(=O)c1ccc(O)cc1` (stereo not given), which IC50 (Prothrombin) is on record?
A: 26.3 µM

Q: And the MIC (Helicobacter pylori)?
A: 60.6 µM (≈ 32 µg/mL)

Q: What about the IC50 (Dipeptidyl peptidase 4) of the same compound?
A: > 36.9 µM

Q: For `Cc1c(O)ccc2c1O[C@H](c1ccc(O)cc1)CC2`, which MIC (Helicobacter pylori) is on record?
A: 31.3 µM (≈ 8.02 µg/mL)

Q: How did the MIC (Helicobacter pylori) turn out when `COc1cc(O)c2c(c1C)O[C@H](c1ccc(O)cc1)CC2` was run?
A: 55.9 µM (≈ 16 µg/mL)

Q: Which MIC (Helicobacter pylori) does the source give for `COc1ccc([C@@H]2CCc3ccc(O)cc3O2)cc1` here?
A: 250 µM (≈ 64.1 µg/mL)

Q: For `O=C(CCc1ccc(O)cc1O)c1ccc(O)cc1`, which MIC (Helicobacter pylori) is on record?
A: 248 µM (≈ 64.1 µg/mL)

Q: `COc1cc(O)ccc1C(=O)/C=C/c1ccc(O)cc1` was tested. Which MIC (Helicobacter pylori) did it give?
A: 118 µM (≈ 32 µg/mL)

Q: Which MIC (Helicobacter pylori) does the source give for `COc1cc(O)ccc1CCC(=O)c1ccc(O)cc1` here?
A: 235 µM (≈ 64.1 µg/mL)

Q: Which MIC (Helicobacter pylori) does the source give for `COc1ccc(CCC(=O)c2ccc(O)cc2)c(OC)c1` here?
A: 224 µM (≈ 64.1 µg/mL)

Q: How did the IC50 (Prothrombin) turn out when `COc1cc(O)ccc1CCC(c1ccc(O)cc1)c1cc2c(c(C)c1O)O[C@@H](c1ccc(O)cc1)CC2` (stereo not given in full) was run?
A: 21.5 µM

Q: What about the MIC (Helicobacter pylori) of the same compound?
A: 62.5 µM (≈ 32 µg/mL)

Q: And the IC50 (Dipeptidyl peptidase 4)?
A: > 39.1 µM

Q: For `COc1ccc2c(c1C)O[C@@H](c1ccc(O)cc1)CC2`, which MIC (Helicobacter pylori) is on record?
A: 59.3 µM (≈ 16 µg/mL)

Q: `COc1c(O)ccc2c1OCC(Cc1ccc(O)cc1)C2` (stereo not given) was tested. Which MIC (Helicobacter pylori) did it give?
A: 55.9 µM (≈ 16 µg/mL)

Q: `COc1cc(O)cc(O)c1CCC(=O)c1ccc(O)cc1` was tested. Which MIC (Helicobacter pylori) did it give?
A: 111 µM (≈ 32 µg/mL)

Q: With `COc1cc(O)cc(OC)c1CCC(=O)c1ccc(O)cc1` as the compound, how does the MIC (Helicobacter pylori) read?
A: 212 µM (≈ 64.1 µg/mL)

Q: Which MIC (Helicobacter pylori) does the source give for `CC1(C)S[C@@H]2[C@H](NC(=O)[C@H](N)c3ccc(O)cc3)C(=O)N2[C@H]1C(=O)O` [AMOXICILLIN] here?
A: 0.08 µM (≈ 0.0292 µg/mL)

Q: What does the source list for `COc1ccc(C(CCc2ccc(O)cc2OC)c2c(OC)cc(/C=C/c3ccc(O)cc3)cc2OC)cc1` (stereo not given) [COCHINCHINENENE A]?
A: IC50 (Prothrombin): > 9.5 µM; MIC (Helicobacter pylori): 60.8 µM (≈ 32 µg/mL); IC50 (Dipeptidyl peptidase 4): > 36.9 µM

Q: For `COc1ccc(C(CCc2ccc(O)cc2OC)c2c(O)cc(OC)cc2/C=C/c2ccc(O)cc2)cc1` (stereo not given) [COCHINCHINENENE B], which IC50 (Prothrombin) is on record?
A: 17.8 µM

Q: And the MIC (Helicobacter pylori)?
A: 62.5 µM (≈ 32 µg/mL)

Q: What about the IC50 (Dipeptidyl peptidase 4) of the same compound?
A: > 39.1 µM

Q: How did the IC50 (Prothrombin) turn out when `COc1cc(O)ccc1CCC(c1ccc(O)cc1)c1c(/C=C/c2ccc(O)cc2)cc(O)cc1OC` (stereo not given) [COCHINCHINENENE C] was run?
A: 26.7 µM

Q: And the MIC (Helicobacter pylori)?
A: 64.3 µM (≈ 32.1 µg/mL)

Q: And the IC50 (Dipeptidyl peptidase 4)?
A: > 40.2 µM

Q: With `COc1cc(O)ccc1CCC(c1ccc(O)cc1)c1c(O)cc(O)cc1/C=C/c1ccc(O)cc1` (stereo not given) [COCHINCHINENENE D] as the compound, how does the IC50 (Prothrombin) read?
A: > 41.3 µM

Q: And the MIC (Helicobacter pylori)?
A: 66.1 µM (≈ 32 µg/mL)

Q: And the IC50 (Dipeptidyl peptidase 4)?
A: > 41.3 µM

Q: What does the source list for `COc1cc(OC)c(C(CCc2ccc(O)cc2OC)c2ccc(O)cc2)cc1CCC(=O)c1ccc(O)cc1` (stereo not given) [COCHINCHINENIN B]?
A: IC50 (Prothrombin): 12.3 µM; MIC (Helicobacter pylori): 29.5 µM (≈ 16 µg/mL); IC50 (Dipeptidyl peptidase 4): > 36.9 µM

Q: Which IC50 (Prothrombin) does the source give for `COc1ccc(C(CCc2ccc(O)cc2OC)c2cc(CCC(=O)c3ccc(O)cc3)c(OC)cc2O)cc1` (stereo not given) [COCHINCHINENIN C] here?
A: > 9.2 µM

Q: What about the MIC (Helicobacter pylori) of the same compound?
A: 29.5 µM (≈ 16 µg/mL)

Q: What about the IC50 (Dipeptidyl peptidase 4) of the same compound?
A: > 36.9 µM

Q: With `COC1=CC(=O)C=C(OC)C1(O)CCC(=O)c1ccc(O)cc1` [COCHINCHINENONE] as the compound, how does the MIC (Helicobacter pylori) read?
A: 201 µM (≈ 64.1 µg/mL)

Q: `Cc1ncc([N+](=O)[O-])n1CCO` [METRONIDAZOLE] was tested. Which MIC (Helicobacter pylori) did it give?
A: 748 µM (≈ 128 µg/mL)

Q: How did the MIC (Helicobacter pylori) turn out when `COc1ccc(/C=C/c2cc(O)cc(O)c2)cc1` [RESVERATROL 4'-METHYL ETHER] was run?
A: 264 µM (≈ 64.1 µg/mL)

Q: `Oc1ccc(/C=C/c2cc(O)cc(O)c2)cc1` [RESVERATROL] was tested. Which MIC (Helicobacter pylori) did it give?
A: 281 µM (≈ 64.1 µg/mL)
